Assays:
[1] = substrate: CN[C@H](C)[C@H](O)c1ccccc1; test: (§1) Apparent Michaelis constant (Km) against Arylsulfotransferase (AST IV)
In short: (§2)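 Recombinant rat hepatic AST IV, expressed in E. coli and purified. Each reaction held 1.0 μg enzyme, 0.2 mM PAPS, 8.3 mM 2-mercaptoethanol, varying substrate and 0.25 M potassium phosphate at pH 7.0. Mixtures were preincubated 2 min at 37 °C, started with enzyme, run 10 min at 37 °C and stopped with methanol. Substrate-dependent PAP formation was read by HPLC and corrected with substrate-free controls. kcat is in min⁻¹ and apparent Km in M.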

[2] = substrate: Oc1ccc(-c2ccccc2)cc1; test: as §1; in short: as §2
[3] = substrate: OCc1ccccc1; test: as §1; in short: as §2
[4] = substrate: CN[C@@H](C)C(O)c1ccccc1; test: as §1; in short: as §2
[5] = substrate: CCCCc1ccc(O)cc1; test: as §1; in short: as §2
[6] = substrate: ONc1ccccc1; test: as §1; in short: as §2
[7] = substrate: CCc1ccc(O)cc1; test: as §1; in short: as §2
[8] = substrate: COC(=O)[C@@H](N)Cc1ccc(O)cc1; test: as §1; in short: as §2
[9] = substrate: ONc1ccc(Cl)cc1; test: as §1; in short: as §2
[10] = substrate: CCCN(O)c1ccccc1; test: as §1; in short: as §2
[11] = substrate: OCc1ccoc1; test: as §1; in short: as §2
[12] = substrate: CCCCC[C@H](O)c1ccccc1; test: as §1; in short: as §2
[13] = substrate: Cc1ccc(CO)cc1; test: as §1; in short: as §2
[14] = substrate: OCc1cccc2ccccc12; test: as §1; in short: as §2
[15] = substrate: CCCc1ccc(CO)cc1; test: as §1; in short: as §2
[16] = substrate: CCCCCCCCCc1ccc(O)cc1; test: as §1; in short: as §2
[17] = substrate: CC(=O)Nc1ccc(O)cc1; test: as §1; in short: as §2
[18] = substrate: CCCCCc1ccc(O)cc1; test: as §1; in short: as §2
[19] = substrate: CCCCc1ccc(CO)cc1; test: as §1; in short: as §2
[20] = target: Aryl sulfotransferase IV (Rattus norvegicus); test: as §1; in short: as §2
[21] = substrate: OCc1c[nH]c2ccccc12; test: as §1; in short: as §2
[22] = substrate: CCN(O)c1ccccc1; test: as §1; in short: as §2
[23] = substrate: Cc1ccc(O)cc1; test: as §1; in short: as §2
[24] = substrate: CN(O)c1ccccc1; test: as §1; in short: as §2
[25] = substrate: O=[N+]([O-])c1ccc(O)c(Cl)c1; test: as §1; in short: as §2
[26] = substrate: CCCC[C@H](O)c1ccccc1; test: as §1; in short: as §2
[27] = substrate: CCCCCCCc1ccc(O)cc1; test: as §1; in short: as §2
[28] = substrate: CCCCCC[C@H](O)c1ccccc1; test: as §1; in short: as §2
[29] = substrate: OC1CCCc2ccccc21; test: as §1; in short: as §2
[30] = substrate: CCCc1ccc(O)cc1; test: as §1; in short: as §2
[31] = substrate: O=[N+]([O-])c1ccc(CO)cc1; test: as §1; in short: as §2
[32] = substrate: CCCCCCc1ccc(CO)cc1; test: as §1; in short: as §2
[33] = substrate: C[C@H](O)c1ccccc1; test: as §1; in short: as §2
[34] = substrate: [H][C@]12CC3(c4ccc(O)cc4)C[C@]([H])(C1)C[C@@]([H])(C3)C2; test: as §1; in short: as §2
[35] = substrate: O=C(CBr)Nc1ccc(O)cc1; test: as §1; in short: as §2
[36] = substrate: C[C@@H](O)c1ccccc1; test: as §1; in short: as §2
[37] = substrate: CCCCCCCc1ccc(CO)cc1; test: as §1; in short: as §2
[38] = substrate: OCc1ccc2ccccc2c1; test: as §1; in short: as §2
[39] = substrate: CCC[C@H](O)c1ccccc1; test: as §1; in short: as §2
[40] = substrate: CC[C@H](O)c1ccccc1; test: as §1; in short: as §2
[41] = substrate: CCCCCc1ccc(CO)cc1; test: as §1; in short: as §2
[42] = substrate: CC(C)[C@H](O)c1ccccc1; test: as §1; in short: as §2
not read [43] = substrate: Oc1ccccc1; test: not read
not read [44] = substrate: Oc1ccc2ccccc2c1; test: not read

B1: Sulfotransferase 1A1 (Rattus norvegicus) (protein)
chain: MEFSRPPLVHVKGIPLIKYFAETIGPLQNFTAWPDDLLISTYPKSGTTWMSEILDMIYQGGKLEKCGRAPIYARVPFLEFKCPGVPSGLETLEETPAPRLLKTHLPLSLLPQSLLDQKVKVIYIARNAKDVVVSYYNFYNMAKLHPDPGTWDSFLENFMDGEVSYGSWYQHVKEWWELRHTHPVLYLFYEDIKENPKREIKKILEFLGRSLPEETVDSIVHHTSFKKMKENCMTNYTTIPTEIMDHNVSPFMRKGTTGDWKNTFTVAQNERFDAHYAKTMTDCDFKFRCEL
Work on B1 yielded a Km [1] of 11000 µM, a Vmax [1] of 0.0404 µM/min and a Km [2] of 91 µM. It also gave a Vmax [2] of 0.212 µM/min, a Km [3] of 50 µM and a Vmax [3] of 0.0305 µM/min. The Km [4] was 6990 µM, the Vmax [4] was 0.0225 µM/min and the Km [5] was 5 µM. For the same protein, the Vmax [5] was 0.296 µM/min, the Km [6] was 230 µM and the Vmax [6] was 0.043 µM/min. It also gave a Km [7] of 10 µM, a Vmax [7] of 0.41 µM/min and a Km [8] of 4000 µM. For the same protein, the Vmax [8] was 0.35 µM/min, the Km [9] was 26 µM and the Vmax [9] was 0.035 µM/min. For the same protein, the Km [10] was 161 µM, the Vmax [10] was 0.0986 µM/min and the Km [11] was 960 µM. The Vmax [11] was 0.0102 µM/min, the Km [12] was 7 µM and the Vmax [12] was 0.0021 µM/min. For the same protein, the Km [13] was 600 µM, the Vmax [13] was 0.508 µM/min and the Km [14] was 30 µM. It also gave a Vmax [14] of 0.026 µM/min, a Km [15] of 40 µM and a Vmax [15] of 0.178 µM/min. For the same protein, the Km [16] was 109 µM, the Vmax [16] was 0.091 µM/min and the Km [17] was 92 µM. It also gave a Vmax [17] of 0.181 µM/min, a Km [18] of 9 µM and a Vmax [18] of 0.208 µM/min. The Km [19] was 30 µM, the Vmax [19] was 0.13 µM/min and the Km [20] was 60 µM. The Vmax [20] was 0.182 µM/min, the Km [21] was 29 µM and the Vmax [21] was 0.0332 µM/min. It also gave a Km [22] of 650 µM, a Vmax [22] of 0.273 µM/min and a Km [23] of 10 µM. For the same protein, the Vmax [23] was 0.32 µM/min, the Km [24] was 119 µM and the Vmax [24] was 0.085 µM/min. For the same protein, the Km [25] was 5 µM, the Vmax [25] was 0.028 µM/min and the Km [26] was 10 µM. It also gave a Vmax [26] of 0.0305 µM/min, a Km [27] of 61 µM and a Vmax [27] of 0.132 µM/min. The Km [28] was 20 µM, the Vmax [28] was 0.0052 µM/min and the Km [29] was 30 µM. The Vmax [29] was 0.0287 µM/min, the Km [30] was 6 µM and the Vmax [30] was 0.427 µM/min. For the same protein, the Km [31] was 199 µM, the Vmax [31] was 0.0206 µM/min and the Km [32] was 30 µM. For the same protein, the Vmax [32] was 0.0967 µM/min, the Km [33] was 250 µM and the Vmax [33] was 0.0337 µM/min. It also gave a Km [34] of 1 µM, a Vmax [34] of 0.0472 µM/min and a Km [35] of 22 µM. It also gave a Vmax [35] of 0.095 µM/min, a Km [36] of 1730 µM and a Vmax [36] of 0.0206 µM/min. For the same protein, the Km [37] was 410 µM, the Vmax [37] was 0.133 µM/min and the Km [38] was 26 µM. The Vmax [38] was 0.0776 µM/min, the Km [39] was 360 µM and the Vmax [39] was 0.0085 µM/min. The Km [40] was 240 µM, the Vmax [40] was 0.0099 µM/min and the Km [41] was 20 µM. For the same protein, the Vmax [41] was 0.109 µM/min, the Km [42] was 1360 µM and the Vmax [42] was 0.0061 µM/min. The Km (not read [43]) was 19 µM, the Vmax (not read [43]) was 0.35 µM/min and the Km (not read [44]) was 8 µM. It also gave a Vmax (not read [44]) of 1.13 µM/min.

Reference: ChEMBL document CHEMBL1135676, “Comparative molecular field analysis of substrates for an aryl sulfotransferase based on catalytic mechanism and protein homology modeling” (J Med Chem, 2002)
